Experiments:
[1] = tested on: K562; assay: Antiproliferative activity against human K562 cells after 48 hrs; format: functional, cell-based; conditions: K562, 48 h
Outline: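 Growth of K562 cells measured by counting cells with a hemocytometer after 48 h (2 days) of drug treatment. IC50 is the mean of at least three independent determinations.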

[2] = molecular target: Tubulin (Sus scrofa, UniProt P02554+P02550); assay: Inhibition of porcine brain tubulin polymerization
[3] = Cell cycle arrest in KB/HeLa cells assessed as accumulation at G2/M phase after 24 hrs by flow cytometric analysis; format: functional, cell-based; conditions: Homo sapiens
Outline: (§1)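 Subconfluent KB/HeLa cells exposed to a range of compound concentrations for 24 h. Cell cycle phase distribution determined by flow cytometry. Experiments run at least in duplicate (n = 2).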

[4] = Cell cycle arrest in KB/HeLa cells assessed as accumulation at S phase at 0.1 nM after 24 hrs by flow cytometric analysis; format: functional, cell-based; conditions: Homo sapiens; outline: as §1
[5] = Cell cycle arrest in KB/HeLa cells assessed as accumulation at S phase at 3.16 nM after 24 hrs by flow cytometric analysis; format: functional, cell-based; conditions: Homo sapiens; outline: as §1
[6] = Cell cycle arrest in KB/HeLa cells assessed as accumulation at S phase at 0.3 nM after 24 hrs by flow cytometric analysis; format: functional, cell-based; conditions: Homo sapiens; outline: as §1
[7] = Cell cycle arrest in KB/HeLa cells assessed as accumulation at S phase at 1 nM after 24 hrs by flow cytometric analysis; format: functional, cell-based; conditions: Homo sapiens; outline: as §1
[8] = Cell cycle arrest in KB/HeLa cells assessed as accumulation at S phase at 10 nM after 24 hrs by flow cytometric analysis; format: functional, cell-based; conditions: Homo sapiens; outline: as §1
[9] = Cell cycle arrest in KB/HeLa cells assessed as accumulation at S phase at 31.6 nM after 24 hrs by flow cytometric analysis; format: functional, cell-based; conditions: Homo sapiens; outline: as §1
[10] = Cell cycle arrest in KB/HeLa cells assessed as accumulation at S phase at 100 nM after 24 hrs by flow cytometric analysis; format: functional, cell-based; conditions: Homo sapiens; outline: as §1
[11] = Cell cycle arrest in KB/HeLa cells assessed as accumulation at S phase at 316 nM after 24 hrs by flow cytometric analysis; format: functional, cell-based; conditions: Homo sapiens; outline: as §1
[12] = Cell cycle arrest in KB/HeLa cells assessed as accumulation at G2M phase at 0.1 nM after 24 hrs by flow cytometric analysis; format: functional, cell-based; conditions: Homo sapiens; outline: as §1
[13] = Cell cycle arrest in KB/HeLa cells assessed as accumulation at G2M phase at 0.3 nM after 24 hrs by flow cytometric analysis; format: functional, cell-based; conditions: Homo sapiens; outline: as §1
[14] = Cell cycle arrest in KB/HeLa cells assessed as accumulation at G2M phase at 1 nM after 24 hrs by flow cytometric analysis; format: functional, cell-based; conditions: Homo sapiens; outline: as §1
[15] = Cell cycle arrest in KB/HeLa cells assessed as accumulation at G2M phase at 3.16 nM after 24 hrs by flow cytometric analysis; format: functional, cell-based; conditions: Homo sapiens
[16] = Cell cycle arrest in KB/HeLa cells assessed as accumulation at G2M phase at 10 nM after 24 hrs by flow cytometric analysis; format: functional, cell-based; conditions: Homo sapiens; outline: as §1
[17] = Cell cycle arrest in KB/HeLa cells assessed as accumulation at G2M phase at 31.6 nM after 24 hrs by flow cytometric analysis; format: functional, cell-based; conditions: Homo sapiens; outline: as §1
[18] = Cell cycle arrest in KB/HeLa cells assessed as accumulation at G2M phase at 100 nM after 24 hrs by flow cytometric analysis; format: functional, cell-based; conditions: Homo sapiens; outline: as §1
[19] = Cell cycle arrest in KB/HeLa cells assessed as accumulation at G2M phase at 316 nM after 24 hrs by flow cytometric analysis; format: functional, cell-based; conditions: Homo sapiens; outline: as §1
[20] = Cell cycle arrest in KB/HeLa cells assessed as accumulation at G1 phase at 0.1 nM after 24 hrs by flow cytometric analysis; format: functional, cell-based; conditions: Homo sapiens; outline: as §1
[21] = Cell cycle arrest in KB/HeLa cells assessed as accumulation at G1 phase at 0.3 nM after 24 hrs by flow cytometric analysis; format: functional, cell-based; conditions: Homo sapiens; outline: as §1
[22] = Cell cycle arrest in KB/HeLa cells assessed as accumulation at G1 phase at 1 nM after 24 hrs by flow cytometric analysis; format: functional, cell-based; conditions: Homo sapiens; outline: as §1
[23] = Cell cycle arrest in KB/HeLa cells assessed as accumulation at G1 phase at 3.16 nM after 24 hrs by flow cytometric analysis; format: functional, cell-based; conditions: Homo sapiens; outline: as §1
[24] = Cell cycle arrest in KB/HeLa cells assessed as accumulation at G1 phase at 10 nM after 24 hrs by flow cytometric analysis; format: functional, cell-based; conditions: Homo sapiens; outline: as §1
[25] = Cell cycle arrest in KB/HeLa cells assessed as accumulation at G1 phase at 31.6 nM after 24 hrs by flow cytometric analysis; format: functional, cell-based; conditions: Homo sapiens; outline: as §1
[26] = Cell cycle arrest in KB/HeLa cells assessed as accumulation at G1 phase at 100 nM after 24 hrs by flow cytometric analysis; format: functional, cell-based; conditions: Homo sapiens; outline: as §1
[27] = Cell cycle arrest in KB/HeLa cells assessed as accumulation at G1 phase at 316 nM after 24 hrs by flow cytometric analysis; format: functional, cell-based; conditions: Homo sapiens; outline: as §1
[28] = molecular target: Tubulin; assay: Displacement of [3H]colchicine from biotinylated tubulin by scintillation proximity assay; format: protein-complex assay, Homo sapiens
[29] = Cytotoxicity against human KB/HeLa cells after 48 hrs by XTT assay; format: functional, cell-based
Outline: (§2)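 XTT proliferation assay with 48 h incubation with test compound. Each experiment run at least in duplicate (n = 2). IC50 calculated by nonlinear regression of dose-response curves.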

[30] = tested on: SK-OV-3; assay: Cytotoxicity against human SKOV3 cells after 48 hrs by XTT assay; format: functional, cell-based; conditions: SK-OV-3, 48 h; outline: as §2
[31] = tested on: SF-268; assay: Cytotoxicity against human SF268 cells after 48 hrs by XTT assay; format: functional, cell-based; conditions: SF-268, 48 h; outline: as §2
[32] = tested on: NCI-H460; assay: Cytotoxicity against human NCI-H460 cells after 48 hrs by XTT assay; format: functional, cell-based; conditions: NCI-H460, 48 h; outline: as §2
[33] = tested on: RKO; assay: Cytotoxicity against human RKO cells after 48 hrs by XTT assay; format: functional, cell-based; outline: as §2
[34] = tested on: RKO; assay: Cytotoxicity against human RKO cells with ectopic-inducible expression of p27kip1 after 48 hrs by XTT assay; format: functional, cell-based; outline: as §2
[35] = Antiproliferative activity against rat L12 cells after 48 hrs by XTT assay; format: functional, cell-based
[36] = Antiproliferative activity against rat multidrug-resistant L12 cells after 48 hrs by XTT assay; format: functional, cell-based; conditions: L1.2, 48 h; outline: as §2
[37] = tested on: L1210; assay: Antiproliferative activity against mouse L1210 cells after 48 hrs by XTT assay; format: functional, cell-based; conditions: L1210, 48 h; outline: as §2
[38] = tested on: L1210; assay: Antiproliferative activity against mouse vincristine-resistant L1210 cells after 48 hrs by XTT assay; format: functional, cell-based; conditions: L1210, 48 h; outline: as §2
[39] = tested on: P388; assay: Antiproliferative activity against mouse P388 cells after 48 hrs by XTT assay; format: functional, cell-based; conditions: P388, 48 h; outline: as §2
[40] = tested on: P388; assay: Antiproliferative activity against mouse adriamycin-resistant P388 cells after 48 hrs by XTT assay; format: functional, cell-based; conditions: P388, 48 h; outline: as §2
[41] = Cell cycle arrest in KB/HeLa cells assessed as accumulation at S phase at 1000 nM after 24 hrs by flow cytometric analysis; format: functional, cell-based; conditions: Homo sapiens; outline: as §1
[42] = Cell cycle arrest in KB/HeLa cells assessed as accumulation at G2M phase at 1000 nM after 24 hrs by flow cytometric analysis; format: functional, cell-based; conditions: Homo sapiens; outline: as §1
[43] = Cell cycle arrest in KB/HeLa cells assessed as accumulation at G1 phase at 1000 nM after 24 hrs by flow cytometric analysis; format: functional, cell-based; conditions: Homo sapiens; outline: as §1

Work on `CN(C)c1ccc(S(=O)(=O)Oc2c3ccccc3cc3sccc23)cc1` yielded an IC50 [1] of 80 nM and an IC50 [2] of 940 nM.

`CC[C@]1(O)C[C@H]2CN(CCc3c([nH]c4ccccc34)[C@@](C(=O)OC)(c3cc4c(cc3OC)N(C=O)[C@H]3[C@@](O)(C(=O)OC)[C@H](OC(C)=O)[C@]5(CC)C=CCN6CC[C@]43[C@@H]65)C2)C1` [VINCRISTINE] showed an EC50 [3] of 2.4 nM, an Activity [4] of 27.7% and an Activity [5] of 26%. For the same molecule, the Activity [6] was 24%, the Activity [7] was 28.3% and the Activity [8] was 13.1%. The Activity [9] was 7.2%, the Activity [10] was 4.8% and the Activity [11] was 5.9%. The Activity [12] was 11.1%, the Activity [13] was 11.7% and the Activity [14] was 17.2%. The Activity [15] was 65.8%, the Activity [16] was 86.7% and the Activity [17] was 92.6%. For the same molecule, the Activity [18] was 95.1%, the Activity [19] was 93.8% and the Activity [20] was 61.2%. It also gave an Activity [21] of 64.5%, an Activity [22] of 53.7% and an Activity [23] of 6.5%. It also gave an Activity [24] of 0.5%, an Activity [25] of 1% and an Activity [26] of 0.2%. It also gave an Activity [27] of 0.2%.

`COc1ccc(S(=O)(=O)Oc2c3ccccc3cc3sccc23)cc1` gave an IC50 [1] of 60 nM, an IC50 [2] of 910 nM and an IC50 [28] of 510 nM. It also gave an IC50 [29] of 180 nM, an IC50 [30] of 210 nM and an IC50 [31] of 260 nM. It also gave an IC50 [32] of 210 nM, an IC50 [33] of 180 nM and an IC50 [34] greater than 9000 nM. For the same molecule, the IC50 [35] was 170 nM, the IC50 [36] was 190 nM and the IC50 [37] was 190 nM. The IC50 [38] was 200 nM, the IC50 [39] was 180 nM and the IC50 [40] was 180 nM. For the same molecule, the EC50 [3] was 125 nM, the Activity [4] was 27.1% and the Activity [5] was 26.5%. For the same molecule, the Activity [6] was 26.6%, the Activity [7] was 26.7% and the Activity [8] was 27.4%. For the same molecule, the Activity [9] was 28.6%, the Activity [10] was 32.1% and the Activity [11] was 7%. For the same molecule, the Activity [41] was 9.7%, the Activity [12] was 12.3% and the Activity [13] was 12%. For the same molecule, the Activity [14] was 11.4%, the Activity [15] was 11.3% and the Activity [16] was 11.9%. For the same molecule, the Activity [17] was 11.7%, the Activity [18] was 16.7% and the Activity [19] was 92.1%. For the same molecule, the Activity [42] was 88.7%, the Activity [20] was 60.6% and the Activity [21] was 61.4%. It also gave an Activity [22] of 61.9%, an Activity [23] of 62.2% and an Activity [24] of 60.7%. The Activity [25] was 59.8%, the Activity [26] was 51.2% and the Activity [27] was 0.9%. For the same molecule, the Activity [43] was 1.6%.

For `CNc1ccc(S(=O)(=O)Oc2c3ccccc3cc3sccc23)cc1`, the IC50 [1] was 50 nM and the IC50 [2] was 290 nM.

For `COc1cccc(S(=O)(=O)Oc2c3ccccc3cc3ccccc23)c1`, the IC50 [1] was 480 nM and the IC50 [2] was 390 nM.

Work on `COc1cc2c(c(OC)c1OC)-c1ccc(OC)c(=O)cc1[C@@H](NC(C)=O)CC2` [COLCHICINE] yielded an IC50 [29] of 30 nM, an IC50 [34] greater than 14000 nM and an EC50 [3] of 14 nM. For the same molecule, the Activity [5] was 25.1%, the Activity [6] was 26.6% and the Activity [7] was 25.4%. The Activity [8] was 35.7%, the Activity [9] was 11.9% and the Activity [10] was 5.1%. It also gave an Activity [11] of 5.2%, an Activity [13] of 10.1% and an Activity [14] of 10%. For the same molecule, the Activity [16] was 32.1%, the Activity [17] was 87.6% and the Activity [18] was 94.7%. The Activity [19] was 94.5%, the Activity [21] was 63.3% and the Activity [22] was 64.7%. For the same molecule, the Activity [23] was 64.3%, the Activity [24] was 32.2% and the Activity [25] was 0.5%. It also gave an Activity [26] of 0.3% and an Activity [27] of 0.3%.
